According to ChEMBL document CHEMBL1123629, “Resolution, absolute configuration, and cholinergic enantioselectivity of (-)- and (+)-c-2-methyl-r-5-[(dimethylamino)methyl]-1,3-oxathiolane t-3-oxide methiodide and related sulfones” (1987):

Key:
[1] = Nicotinic activity on frog rectus abdominis; type: functional, Rectus abdominis muscle
[2] = Eudismic ratio was determined in frog rectus abdominis; type: functional, Rectus abdominis muscle
[3] = Eudismic ratio was determined in guinea pig ileum; type: functional
[4] = Equipotent molar ratio(EPMR) between the ED50 of compound and ED50 of carbachol calculated on frog rectus abdominis; type: functional, Rectus abdominis muscle
Summary of the method: (§1)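 ED50 for test agonist and for carbachol (reference) were obtained by regressing the angular transform of fractional contractile effect against log agonist concentration. Potency is expressed as the equipotent molar ratio, ED50 test/ED50 carbachol. Values below 1 indicate greater potency than carbachol.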

[5] = Equipotent molar ratio(EPMR) between the ED50 of compound and ED50 of carbachol calculated on guinea pig ileum; type: functional; summary of the method: as §1
[6] = Muscarinic selectivity is reported as the ED50 ratio (ED50 Nicotinic / ED50 Muscarinic); type: functional
Summary of the method: (§2)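 Selectivity is computed from nicotinic (frog rectus abdominis) and muscarinic (guinea pig ileum) data as ED50(N)/ED50(M) and as EPMR(N)/EPMR(M). Each ED50 comes from regressing the angular transform of fractional effect on log agonist concentration, with carbachol as the reference.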

[7] = Muscarinic selectivity is reported as the EPMR ratio (EPMR Nicotinic/ EPMR Muscarinic); type: functional; summary of the method: as §2
Cavia porcellus = species: Cavia porcellus; assay: Muscarinic activity on guinea pig ileum; type: functional

Compound | ED50 [1] | Eudismic ratio [2] | Eudismic ratio [3] | EPMR [4] | EPMR [5] | Selectivity [6] | Selectivity [7] | ED50 (Cavia porcellus) [nM]
C[C@H]1O[C@@H](C[N+](C)(C)C)CS1(=O)=O.[I-] | 0.033 nM | 12 | 1 | 6.5 | 170 | 2.1 | 0.04 | –
C[C@@H]1O[C@H](C[N+](C)(C)C)CS1(=O)=O.[I-] (racemic) | – | – | – | 15 | 281 | – | – | 0.000264
C[C@@H]1O[C@H](C[N+](C)(C)C)CS1(=O)=O.[I-] | – | – | – | 76 | 168 | – | – | 0.000158
C[C@@H]1O[C@H](C[N+](C)(C)C)CS1(=O)=O | – | – | – | – | – | 24 | 0.5 | –
C[C@H]1O[C@H](C[N+](C)(C)C)C[S+]1[O-].[I-] (mixture of isomers) | 2100 nM | – | – | 41 | 209 | – | – | 19.6
C[N+](C)(C)CCOC(N)=O.[Cl-] [CARBACHOL] | 5100 nM | – | – | 1 | 1 | – | – | 94
C[C@@H]1O[C@H](C[N+](C)(C)C)CS1(=O)=O (racemic) | – | – | – | – | – | 3 | 0.05 | –
C[C@H]1O[C@@H](C[N+](C)(C)C)C[S+]1[O-].[I-] (mixture of isomers) | 2300 nM | – | – | 45 | 1.3 | – | – | 12.2
C[C@@H]1O[C@H](C[N+](C)(C)C)C[C@H]1O (racemic) [MUSCARINE] | > 500 | – | – | >95 | 0.8 | – | – | 79.4
